# Calls of active or inactive are those of the source.
# Experiments:
# [1] = system: Mycobacterium tuberculosis; test: Antimycobacterial activity against Mycobacterium tuberculosis H37Ra lux infected in mouse J774A.1 cells assessed as reduction in intracellular mycobacterial replication at 5.0 uM incubated for 24 to 72 hrs by luminometric assay relative to control; type: functional
# In short: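 J774A.1 cells were infected at MOI 10 for 2 h at 37°C. Extracellular bacteria were killed with 100 µg/mL gentamicin for 1 h, then cells were washed and treated. At 24, 48 and 72 h, cells were lysed with 1% Triton X-100 and n-decanal was added to the lysate. Luminescence (RLU) reported as mean of triplicates ± SD.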
# UGT [2] = test: Microsomal stability in mouse liver microsomes assessed as UGT-mediated metabolism by measuring compound remaining at 5 uM and measured for 60 mins in presence of UDPGA by UPLC-MS/MS analysis (reference value: 100%); type: ADME; details: read-out: Stability
# In short: (§1)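 Compound at 5 µM with 0.5 mg/mL liver microsomes in PBS. Phase I was started with 1 mM NADPH; phase II used 2 mM UDPGA. Diclofenac served as reference. Samples taken at 0, 15, 30 and 60 min were quenched in ice-cold acetonitrile, centrifuged at 4°C and analysed by LC-MS. Mean of at least two replicates ± SD.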
# CYP450 [3] = test: Microsomal stability in mouse liver microsomes assessed as CYP450-mediated metabolism by measuring compound remaining at 5 uM and measured for 30 mins in presence of NADPH by UPLC-MS/MS analysis (reference value: 100%); type: ADME; details: read-out: Stability; in short: as §1
# [4] = Cytotoxicity against mouse J774A.1 cells assessed as reduction in cell viability incubated for 24 hrs by neutral red uptake assay; type: cell-based, J774.A1
# In short: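 J774A.1 cells in DMEM + 10% iFCS, 37°C, 5% CO2, seeded at 40.000 cells/well and left overnight. Twofold dilutions from 128 µM final; 24 h exposure. Neutral red uptake for 3 h, dye extracted with 1:1 ethanol/acetic acid, OD read at 530 nm (reference 620 nm). CC50 = 50% reduction in uptake; mean of triplicates.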
# UGT [5] = target: UGT (Homo sapiens, UniProt O60656+O75310+O75795+P06133+P0DTE4+P0DTE5+P16662+P19224+P22309+P22310+P35503+P35504+P36537+P54855+Q6UWM9+Q9BY64+Q9HAW7+Q9HAW8+Q9HAW9); test: Microsomal stability in human liver microsomes assessed as UGT-mediated metabolism by measuring compound remaining at 5 uM and measured for 15 mins in presence of UDPGA by UPLC-MS/MS analysis (reference value: 100%); type: ADME; details: read-out: Stability; in short: as §1
# [6] = system: Mycobacterium tuberculosis; test: Induction of ROS generation in Mycobacterium tuberculosis H37Ra ATCC 25177 assessed as increase in superoxide radicals incubated with CMH probe for 50 mins followed by compound addition and measured for 3 to 48 hrs by EPR analysis; type: functional
# In short: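 Mtb H37Ra cultures were exposed to compound, rifampicin or moxifloxacin (2 x MIC), alongside untreated controls. Samples were measured by EPR at 3, 6, 24 and 48 h. Spectra were simulated and double-integrated (aN = 1.58 mT) and converted to absolute CMH radical concentration by calibration. Mean of at least three replicates ± SD; two-way ANOVA with Tukey test.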
# CYP450 [7] = target: CYP450 (Homo sapiens, UniProt P04798+P05177+P05181+P08684+P10632+P10635+P11509+P11712+P13584+P20813+P20815+P20853+P24462+P24903+P33260+P33261+P51589+P78329+P98187+Q02928+Q08477+Q16678+Q16696+Q5TCH4+Q6VVX0+Q7Z449+Q8TAV3+Q96SQ9+Q9HB55); test: Microsomal stability in human liver microsomes assessed as CYP450-mediated metabolism by measuring compound remaining at 5 uM and measured for 30 mins in presence of NADPH by UPLC-MS/MS analysis (reference value: 100%); type: ADME; details: read-out: Stability; in short: as §1
# Mycobacterium marinum = test: Antimycobacterial activity against Mycobacterium marinum NCTC 2275 by resazurin dye based fluorimetric assay; type: functional, organism-based
# In short: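 Resazurin microtiter method as for the bacterial panel. Mycobacteria grown in 7H9 with 10% OADC and 0.5% glycerol; for BCG, 0.05% Tween 80 replaced the glycerol. Cultures were sonicated and needle-passed to single cells. Incubation at 37°C, or 32°C for M. marinum. Fluorescence read at ex 550/em 590 nm; mean of triplicates.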
# [8] = Genotoxicity in Salmonella typhimurium TA104 harboring with pr1 assessed as S/N ratio at 1 to 100 uM measured for 4 hrs with 5 mins interval in presence of rat liver S9 fraction by luminescence based assay; type: toxicity, subcellular; details: salmonella enterica subsp. enterica serovar typhimurium, s9, 4 h
# In short: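 VITOTOX test. Genox (recN2-4) and Cytox (pr1) S. typhimurium TA104 strains were diluted 250-fold and grown in 869 medium for 16 h at 36°C with shaking, then diluted 10-fold and grown 1 h more. Compounds tested at 1, 10 and 100 µM, with or without rat liver S9-mix. Luminescence read for 4 h at 5-min intervals. S/N thresholds: Genox >1.5 genotoxic; Cytox <0.8 toxic, >1.5 luminescence artefact.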
# Staphylococcus aureus = test: Antibacterial activity against Staphylococcus aureus ATCC 6538 incubated for 24 hrs by resazurin dye based fluorimetric assay; type: functional, organism-based; details: ATCC 6538, 24 h
# In short: (§2)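 Resazurin microtiter assay: compounds from 10 mM DMSO stock, twofold serial dilutions from 64 µM final in growth medium, in triplicate. Inoculum from frozen glycerol stocks. Exposure 24 h, or 7 days for Mtb H37Ra (7H9 + 0.5% glycerol + 10% OADC). Then 0.01% resazurin was added and plates were incubated at 37°C until pink. Fluorescence read at ex 550/em 590 nm; mean of triplicates.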
# Enterococcus faecium = test: Antibacterial activity against Enterococcus faecium ATCC 19434 incubated for 24 hrs by resazurin dye based fluorimetric assay; type: functional, organism-based; details: ATCC 19434, 24 h; in short: as §2
# Streptococcus pneumoniae = test: Antibacterial activity against Streptococcus pneumoniae ATCC BAA-334 incubated for 24 hrs by resazurin dye based fluorimetric assay; type: functional, organism-based; details: ATCC BAA-334, 24 h; in short: as §2
# UGT [9] = test: Microsomal stability in mouse liver microsomes assessed as UGT-mediated metabolism by measuring compound remaining at 5 uM and measured for 30 mins in presence of UDPGA by UPLC-MS/MS analysis (reference value: 100%); type: ADME; details: read-out: Stability; in short: as §1
SMILES,Activity [1],"remaining at 1 h, 5 µM (UGT [2]) [%]","remaining at 0.5 h, 5 µM (CYP450 [3]) [%]",CC50 at 24 h [4] [µM],"remaining at 0.25 h, 5 µM (UGT [5]) [%]",fold change (FC) [6],"remaining at 0.5 h, 5 µM (CYP450 [7]) [%]",IC50 (Mycobacterium marinum) [µM],Ratio [8],IC50 (Staphylococcus aureus) [µM],IC50 (Enterococcus faecium) [µM],IC50 (Streptococcus pneumoniae) [µM],"remaining at 0.5 h, 5 µM (UGT [9]) [%]"
O=C1C2=C(C(=O)c3c1cnc1c(F)cccc31)C1CCC2C1 (stereo not given),inactive,61,100,85.5,78,2.85,100,3.3,>= 0.8,> 32,> 64,32 to 64,70
O=C1C2=C(C(=O)c3c1cnc1ccccc31)C1CCC2C1 (stereo not given),58.94%,78,100,64.5,83,–,100,7.73,>= 0.8,32 to 64,32 to 64,32 to 64,86

# Source: ChEMBL document CHEMBL4359864, “The synthesis and in vitro biological evaluation of novel fluorinated tetrahydrobenzo[j]phenanthridine-7,12-diones against Mycobacterium tuberculosis” (Eur J Med Chem, 2019)
